Assay results reported in publication PMC3759693 (Genes & Development, 2013).

Key:
[1] = test system: recruitment of NBS1 R28A mutant to DNA damage sites; assay: Laser microirradiation, relocation of NBS1 R28A-GFP in MEFs; type: cell-based, mouse; conditions: wild-type MEFs
How it was run: (§1)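 U2OS cells or MEFs (wild-type or knockout) on glass-bottomed dishes expressed GFP-fused proteins or mutants. Microirradiation used an equal laser pulse energy and exposure time for every cell, with live imaging. Where used, 100 nM olaparib, 10 μM GLTN or 10 μM wortmannin was added 1 h before irradiation. GFP intensity at the laser line was quantified; normalized curves from 50 cells over three experiments were averaged, ± SD.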

[2] = test system: PARG-dependent PAR hydrolysis; assay: PAR at DNA damage sites after laser microirradiation; type: cell-based; conditions: 10 μM GLTN; Supplemental Fig. 7C
early activation of ATM = assay: Western blot of pATM; type: cell-based; conditions: after IR, cells pretreated with olaparib
How it was run: (§2)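 U2OS cells were given 137Cs IR (10 Gy or indicated doses) and lysed at indicated times. Where used, 100 nM olaparib was added 1 h […]. Lysis on ice in NETN-100 (20 mM Tris-HCl pH 8.0, 100 mM NaCl, 1 mM EDTA, 0.5% NP-40). Soluble fractions were immunoprecipitated and western blotted with the indicated antibodies (e.g., anti-PAR, pATM, pCHK2, pSQpTQ). Triplicates.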

G2/M checkpoint = assay: G2/M checkpoints assay, phospho-histone H3 flow cytometry; type: cell-based; conditions: olaparib treatment
How it was run: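 Stable cells expressing siRNA-resistant Flag-tagged wild-type NBS1 were pretreated with or without olaparib, then given 0 or 2 Gy IR with 1 h recovery. Cells fixed in 70% ethanol and stained with rabbit anti-phospho-histone H3 (Ser10) plus FITC anti-rabbit secondary. RNase A treatment and propidium iodide staining followed. pH3-positive fraction measured by flow cytometry.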

[3] = test system: wild-type or H2AX−/− MEFs; assay: Colony formation assay after IR; type: cell-based, mouse; conditions: 100 nM olaparib, low dose of IR
How it was run: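 500 wild-type or H2AX−/− MEFs seeded per well, then given graded 137Cs IR doses with or without 100 nM olaparib present in the medium throughout culture. After 7 d, cells fixed and crystal violet-stained; colonies of >50 cells counted. Triplicates, mean ± SD, Student's t-test.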

[4] = test system: recruitment of DNA Ligase4 to DNA damage sites; assay: Laser microirradiation, relocation of Ligase4; type: cell-based; conditions: olaparib treatment; Supplemental Fig. 10B
How it was run: as §1

[5] = test system: recruitment of XRCC1 to DNA damage sites; assay: Laser microirradiation, relocation of XRCC1; type: cell-based; conditions: olaparib treatment; Supplemental Fig. 10C
How it was run: as §1

[6] = test system: recruitment of NBS1 to DNA damage sites; assay: Laser microirradiation, relocation of NBS1-GFP in MEFs; type: cell-based, mouse; conditions: 100 nM olaparib 1 h before laser microirradiation
How it was run: as §1

[7] = test system: recruitment of PNKP to DNA damage sites; assay: Laser microirradiation, relocation of PNKP; type: cell-based
How it was run: as §1

[8] = test system: early DNA damage repair in U2OS cells; assay: Neutral comet assay; type: cell-based; conditions: 4 Gy IR, olaparib treatment
[9] = test system: early phosphorylation of 53BP1; assay: IP/Western blot of 53BP1 phosphorylation after IR; type: cell-based; conditions: cells pretreated with olaparib, then irradiated
How it was run: as §2

[10] = test system: in vivo interaction between PAR and PNKP, APTX, Ligase4, XRCC1, NBS1; assay: Co-IP of PAR with FHA/BRCT domain-containing proteins after IR; type: cell-based; conditions: olaparib pretreatment
How it was run: as §2

[11] = test system: recruitment of NBS1 to DNA damage sites; assay: Laser microirradiation, relocation of NBS1-GFP in U2OS cells; type: cell-based; conditions: 10 μM wortmannin 1 h before laser microirradiation
How it was run: as §1

BRCT domain of MDC1 = target: T1, BRCT domain of MDC1 (Homo sapiens, UniProt Q14676); assay: Affinity of MDC1 BRCT domain with PAR; type: binding
T1 sequence (Q14676 1891-2089 limits assumed): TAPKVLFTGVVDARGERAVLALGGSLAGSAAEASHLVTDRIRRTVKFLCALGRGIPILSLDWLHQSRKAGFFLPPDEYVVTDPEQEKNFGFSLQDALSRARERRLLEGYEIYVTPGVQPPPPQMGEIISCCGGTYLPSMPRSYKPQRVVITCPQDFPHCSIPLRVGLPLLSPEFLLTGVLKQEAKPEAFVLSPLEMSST
How it was run: (§3)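 Recombinant domains expressed in E. coli, or by baculovirus for NBS1 FHA+BRCT (C-terminal GST), and purified. ITC at 16°C: protein at 20∼60 μM final in 10 mM Na2HPO4 (pH 7.5), 100 mM NaCl. Syringe ligand (PAR, ADP-ribose or iso-ADP-ribose) at 150∼750 μM final in the same buffer, with PAR counted as ADP-ribose units. 0.4 μL preinjection, then 19 × 2 μL injections at 120 sec, 1000 rpm. Isotherms integrated and fitted.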

BRCT domain of BRCA1 = BRCT domain of BRCA1 (Homo sapiens, UniProt P38398); assay: Affinity of BRCA1 BRCT domain with PAR; type: binding
How it was run: as §3

FHA domain of CHK2 = FHA domain of CHK2 (Homo sapiens, UniProt O96017); assay: Interaction with CHK2 FHA domain; type: binding; conditions: Supplemental Fig. 3
How it was run: as §3

FHA domain of RNF8 = target: T2, FHA domain of RNF8 (Homo sapiens, UniProt O76064); assay: Interaction with RNF8 FHA domain; type: binding; conditions: Supplemental Fig. 3
T2 sequence (O76064 38-92 limits assumed): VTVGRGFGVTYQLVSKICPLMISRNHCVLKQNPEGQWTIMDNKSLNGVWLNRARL
How it was run: as §3

[12] = target: XRCC1 (amino acids 379–400) peptide (Homo sapiens, UniProt P18887); assay: Dot blot, pull-down or ITC with XRCC1 peptide; type: binding; conditions: pull-down, or ITC assay, data not shown
Sequence of XRCC1 (amino acids 379–400) peptide (P18887 379-400 limits assumed): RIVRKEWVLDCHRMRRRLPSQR

Sequence of BRCT domain of BRCA1 (P38398 1646-1859 limits assumed): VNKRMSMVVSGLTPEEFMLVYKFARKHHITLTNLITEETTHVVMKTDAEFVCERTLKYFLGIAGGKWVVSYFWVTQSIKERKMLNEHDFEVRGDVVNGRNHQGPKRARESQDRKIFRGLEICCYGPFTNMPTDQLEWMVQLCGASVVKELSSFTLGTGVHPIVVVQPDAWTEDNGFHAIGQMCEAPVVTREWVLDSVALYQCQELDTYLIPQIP
Sequence of FHA domain of CHK2 (O96017 113-175 limits assumed): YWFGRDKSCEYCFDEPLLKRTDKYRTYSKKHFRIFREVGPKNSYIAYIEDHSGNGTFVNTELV

Compound: O=C(OC[C@H]1O[C@@H](OC(=O)c2cc(O)c(O)c(OC(=O)c3cc(O)c(O)c(O)c3)c2)[C@H](OC(=O)c2cc(O)c(O)c(OC(=O)c3cc(O)c(O)c(O)c3)c2)[C@@H](OC(=O)c2cc(O)c(O)c(OC(=O)c3cc(O)c(O)c(O)c3)c2)[C@@H]1OC(=O)c1cc(O)c(O)c(OC(=O)c2cc(O)c(O)c(O)c2)c1)c1cc(O)c(O)c(OC(=O)c2cc(O)c(O)c(O)c2)c1 [GLTN, gallotannin]
- retention of NBS1 R28A mutant at DNA damage sites ([1]; GLTN treatment): stabilized NBS1 at DNA damage sites
- half-life of PAR at DNA damage sites [2]: significantly prolonged

Compound: O=C(c1cc(Cc2n[nH]c(=O)c3ccccc23)ccc1F)N1CCN(C(=O)C2CC2)CC1 [olaparib]
- early activation of ATM (early activation of ATM): impaired
- arrest at the G2/M boundary after IR (G2/M checkpoint): could not be fully arrested at the G2/M boundary
- sensitivity to IR-induced DNA damage (colony formation) ([3]; H2AX−/− MEFs): hypersensitive
- sensitivity to IR-induced DNA damage (colony formation) ([3]; wild-type MEFs): could still be resistant
- early recruitment of DNA Ligase4 to DNA damage sites [4]: impaired the early recruitment
- fast recruitment of XRCC1 to DNA damage sites [5]: abolished fast recruitment
- recruitment of NBS1 to DNA damage sites ([6]; H2AX−/− cells): abolished both the fast recruitment and slow accumulation of NBS1
- relocation of NBS1 to DNA damage sites ([6]; MDC1−/− cells): abolished the relocation of NBS1
- recruitment of NBS1 to DNA damage sites ([6]; wild-type MEFs): abolished the early recruitment of NBS1
- early recruitment of PNKP to DNA damage sites ([7]; olaparib treatment, Supplemental Fig. 9A): impaired the early recruitment
- recruitment of NBS1 R28A mutant to DNA damage sites ([1]; olaparib treatment): abolished the recruitment of NBS1
- DNA damage repair (comet assay tail moment) [8]: significantly impaired
- early phosphorylation of 53BP1 [9]: clearly suppressed
- in vivo interaction of FHA/BRCT domain-containing proteins with PAR [10]: no longer interacted with PAR in vivo

Compound: COC[C@H]1OC(=O)c2coc3c2[C@@]1(C)C1=C(C3=O)[C@@H]2CCC(=O)[C@@]2(C)C[C@H]1OC(C)=O [wortmannin]
- recruitment of NBS1 to DNA damage sites [11]: could still be recruited
- retention of PNKP at DNA damage sites ([7]; wortmannin treatment, Supplemental Fig. 9D): significantly impaired

Compound: poly(ADP-ribose) [PAR]
- affinity with PAR (BRCT domain of MDC1): do not have the affinity
- affinity with PAR (BRCT domain of BRCA1): do not have the affinity
- interaction with the FHA domain (FHA domain of CHK2): failed to interact
- interaction with the FHA domain (FHA domain of RNF8): failed to interact
- binding between the peptide and PAR [12]: did not detect any binding
